One may read the Inhibition as the relative decrease from the control value, in per cent. For orientation: inhibition in vivo means the change of the read-out against control, counted positive when it falls.

Results on 21 compounds are retold here after ChEMBL document CHEMBL1123863, “1-[[[5-(substituted phenyl)-2-oxazolyl]methylene]amino]-2,4- imidazolidinediones, a new class of skeletal muscle relaxants” (1987).

One assay concerns Mus musculus. In words: Highest tolerated dose (p.o.) in mice. It counts as functional. The method in brief: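 Mice dosed orally with suspensions in 0.5% methylcellulose 4000 at 50, 200, 400 and 800 mg/kg. Muscle relaxation scored over a 2.0-h observation period on a 0 (none) to 4 (severe) scale. Acute toxicity followed for 72 h after dosing; highest tolerated oral dose given in mg/kg.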

In the next assay the test system is Rattus norvegicus. As to the kind of experiment: Inhibition of gastrocnemius twitch tension after a cumulative dose of 36.6 mg/kg iv in rats. It counts as functional. The conditions noted are these: for inhibition in vivo at 36.6 mg/kg: Rattus norvegicus, Gastrocnemius, iv. The method in brief: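 Pithed rat gastrocnemius preparation: adult male Charles River rats (385–400 g), ether anesthesia, tracheotomy, pithed, artificially respired, bilaterally vagotomized. Tubocurarine chloride 0.075 mg/kg iv given for neuromuscular blockade, isolating direct muscle action. Compounds in tetrahydro-2-furanmethanol or DMSO, given iv as sequential 0.83, 2.5, 8.3, 25 mg/kg doses. Percent twitch tension inhibition read after the cumulative dose.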

On to `O=C1CN(/N=C/c2ncc(-c3ccc([N+](=O)[O-])cc3)o2)C(=O)N1`, for which, in the assay on Mus musculus, the HTD is >800 mg/kg. Moreover, in the assay with Rattus norvegicus, the Inhibition is given as -86%.

Take `Cc1ccc(-c2cnc(/C=N/N3CC(=O)NC3=O)o2)cc1`: the HTD with Mus musculus is >800 mg/kg. Also, in the assay with Rattus norvegicus, the Inhibition was -65%.

Regarding `O=C1CN(/N=C/c2ncc(-c3ccc(Cl)c(Cl)c3)o2)C(=O)[N-]1.[Na+]`, in the assay with Mus musculus, the HTD is >800 mg/kg. The Inhibition in the assay on Rattus norvegicus is listed as -71%.

On to `O=C1CN(/N=C/c2ncc(-c3ccc(Br)cc3)o2)C(=O)[N-]1.[Na+]` [AZUMOLENE SODIUM], for which the HTD in the assay with Mus musculus turned out to be 400 mg/kg. In the assay with Rattus norvegicus, the Inhibition was -83%.

Take `O=C1CN(/N=C/c2ncc(-c3ccc(F)cc3)o2)C(=O)N1`: the HTD with Mus musculus was >800 mg/kg. Moreover, in the assay with Rattus norvegicus, the Inhibition was -70%.

With `O=C1CN(/N=C/c2ncc(-c3ccc([N+](=O)[O-])cc3)o2)C(=O)[N-]1.[Na+]`, the HTD with Mus musculus was >800 mg/kg. The Inhibition in the assay with Rattus norvegicus is given as -84%.

For the compound `COc1ccc(-c2cnc(/C=N/N3CC(=O)[N-]C3=O)o2)cc1.[Na+]`, in the assay on Mus musculus, the HTD is >800 mg/kg. Besides, the Inhibition with Rattus norvegicus is -58%.

Turning to `O=C1CN(/N=C/c2ncc(-c3ccccc3[N+](=O)[O-])o2)C(=O)N1`, the HTD in the assay on Mus musculus is >800 mg/kg. Further, the inhibition in vivo at 36.6 mg/kg with Rattus norvegicus was determined as 0%.

In the assay with Mus musculus, `O=C1CN(/N=C/c2ncc(-c3ccc(F)cc3)o2)C(=O)[N-]1.[Na+]` yielded an HTD of 400 mg/kg. In addition, in the assay with Rattus norvegicus, the Inhibition is given as -75%.

In the case of `O=C1CN(/N=C/c2ncc(-c3ccccc3)o2)C(=O)N1`, the HTD in the assay on Mus musculus was >800 mg/kg. Moreover, the Inhibition in the assay with Rattus norvegicus is -41%.

In the case of `COc1ccc(-c2cnc(/C=N/N3CC(=O)NC3=O)o2)cc1`, the HTD in the assay with Mus musculus is >800 mg/kg. Moreover, in the assay with Rattus norvegicus, the Inhibition is on record as -47%.

`O=C1CN(/N=C/c2ncc(-c3cccc(C(F)(F)F)c3)o2)C(=O)[N-]1.[Na+]`: in the assay with Mus musculus, the HTD is 50 mg/kg. In addition, the Inhibition in the assay on Rattus norvegicus was -69%.

On to `O=C1CN(/N=C/c2ncc(-c3ccc(Cl)cc3)o2)C(=O)N1`, for which, in the assay on Mus musculus, the HTD was >800 mg/kg. Also, in the assay with Rattus norvegicus, the Inhibition is listed as -80%.

In the case of `Cc1ccc(-c2cnc(/C=N/N3CC(=O)[N-]C3=O)o2)cc1.[Na+]`, the HTD in the assay on Mus musculus was >800 mg/kg. Also, the Inhibition in the assay with Rattus norvegicus is reported as -62%.

In the assay on Mus musculus, `O=C1CN(/N=C/c2ncc(-c3ccc(Cl)cc3)o2)C(=O)[N-]1.[Na+]` displayed an HTD of 400 mg/kg. Further, in the assay with Rattus norvegicus, the Inhibition is on record as -81%.

`O=C1CN(/N=C/c2ncc(-c3cccc(Cl)c3)o2)C(=O)[N-]1.[Na+]`: the HTD in the assay with Mus musculus was 400 mg/kg. Moreover, the inhibition in vivo at 36.6 mg/kg in the assay with Rattus norvegicus is -42%.

In the assay on Mus musculus, `O=C1CN(/N=C/c2ncc(-c3cccc(C(F)(F)F)c3)o2)C(=O)N1` yielded an HTD of 400 mg/kg. Also, in the assay on Rattus norvegicus, the Inhibition is -56%.

Regarding `O=C1CN(/N=C/c2ncc(-c3ccc(Br)cc3)o2)C(=O)N1` [AZUMOLENE], the HTD with Mus musculus is >800 mg/kg. The Inhibition with Rattus norvegicus is on record as -82%.

In turn, `O=C1CN(/N=C/c2ncc(-c3ccccc3)o2)C(=O)[N-]1.[Na+]` gave an HTD in the assay with Mus musculus of 200 mg/kg. In the assay on Rattus norvegicus, the Inhibition is given as -49%.

As to `O=C1CN(/N=C/c2ncc(-c3ccc(Cl)c(Cl)c3)o2)C(=O)N1`, the HTD in the assay with Mus musculus is >800 mg/kg. Moreover, the Inhibition in the assay on Rattus norvegicus is listed as -82%.

For `O=C1CN(/N=C/c2ccc(-c3ccc([N+](=O)[O-])cc3)o2)C(=O)[N-]1.[Na+]` [DANTROLENE SODIUM], the HTD in the assay on Mus musculus is >400 mg/kg. Moreover, the inhibition in vivo at 36.6 mg/kg in the assay with Rattus norvegicus is -80%.
